Measured values taken from ChEMBL document CHEMBL1926591, “Synthesis of quinolinomorphinan-4-ol derivatives as δ opioid receptor agonists” (Bioorg Med Chem, 2012).

Assays:
[1] = molecular target: Delta-type opioid receptor (Rattus norvegicus, UniProt P33533); experiment: Displacement of [3H]DADLE from delta opioid receptor in rat cerebrum membranes; format: cell membranes, Membrane
How it was run: (§1)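 Rat cerebrum membranes; mu sites labelled with [³H]DAMGO and delta sites with [³H]DADLE, displaced by varying test concentrations. Nonspecific binding was defined with unlabeled levallorphan. Ki was derived from displacement data using the Cheng–Prusoff equation.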

Rattus norvegicus = organism: Rattus norvegicus; experiment: Selectivity ratio of Ki for mu opioid receptor in rat cerebrum membranes to Ki for delta opioid receptor in rat cerebrum membranes; format: cell membranes; settings: Membrane; how it was run: as §1
[2] = molecular target: T1, Kappa-type opioid receptor (Cavia porcellus, UniProt P41144); experiment: Displacement of [3H]U-69,593 from kappa opioid receptor in guinea pig cerebrum membranes; format: cell membranes, Membrane
T1 sequence (P41144 whole entry): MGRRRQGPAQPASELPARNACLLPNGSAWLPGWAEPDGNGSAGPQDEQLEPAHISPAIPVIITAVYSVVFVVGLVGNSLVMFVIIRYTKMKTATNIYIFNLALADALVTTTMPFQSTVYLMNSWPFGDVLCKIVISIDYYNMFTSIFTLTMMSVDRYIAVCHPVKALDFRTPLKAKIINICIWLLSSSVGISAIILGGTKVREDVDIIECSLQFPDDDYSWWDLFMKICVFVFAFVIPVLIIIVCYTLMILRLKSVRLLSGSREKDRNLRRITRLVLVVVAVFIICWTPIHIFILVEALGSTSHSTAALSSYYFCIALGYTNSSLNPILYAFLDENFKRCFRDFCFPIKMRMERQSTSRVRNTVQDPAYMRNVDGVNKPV
How it was run: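 Kappa binding used guinea pig cerebrum membranes labelled with [³H]U-69,593 and displaced by test compound. Nonspecific binding was taken with […] unlabeled U-69,593. Ki was obtained via Cheng–Prusoff.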

Mu-type opioid receptor [3] = molecular target: Mu-type opioid receptor (Rattus norvegicus, UniProt P33535); experiment: Displacement of [3H]DAMGO from mu opioid receptor in rat cerebrum membranes; format: cell membranes, Membrane; how it was run: as §1
Mu-type opioid receptor (Rattus norvegicus, UniProt P33535), sequence (P33535 whole entry): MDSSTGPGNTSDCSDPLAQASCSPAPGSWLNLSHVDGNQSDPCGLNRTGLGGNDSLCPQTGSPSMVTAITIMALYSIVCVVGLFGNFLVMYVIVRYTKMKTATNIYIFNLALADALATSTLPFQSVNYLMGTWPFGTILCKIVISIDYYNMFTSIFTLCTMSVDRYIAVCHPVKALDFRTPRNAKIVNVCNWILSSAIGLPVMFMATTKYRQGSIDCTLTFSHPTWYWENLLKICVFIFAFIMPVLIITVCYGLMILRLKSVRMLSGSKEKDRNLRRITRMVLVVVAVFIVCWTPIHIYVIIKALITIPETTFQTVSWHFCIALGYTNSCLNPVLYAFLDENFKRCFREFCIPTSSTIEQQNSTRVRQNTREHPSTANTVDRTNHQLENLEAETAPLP

[4] = Selectivity ratio of Ki for kappa opioid receptor in guinea pig cerebrum membranes to Ki for delta opioid receptor in rat cerebrum membranes; format: cell membranes; settings: Membrane
[5] = molecular target: T2, Delta-type opioid receptor (Homo sapiens, UniProt P41143); experiment: Agonist activity at human recombinant delta opioid receptor expressed in human HEK293 cells by [35S]GTPgammaS binding assay; format: functional, cell-based
T2 sequence (P41143 whole entry): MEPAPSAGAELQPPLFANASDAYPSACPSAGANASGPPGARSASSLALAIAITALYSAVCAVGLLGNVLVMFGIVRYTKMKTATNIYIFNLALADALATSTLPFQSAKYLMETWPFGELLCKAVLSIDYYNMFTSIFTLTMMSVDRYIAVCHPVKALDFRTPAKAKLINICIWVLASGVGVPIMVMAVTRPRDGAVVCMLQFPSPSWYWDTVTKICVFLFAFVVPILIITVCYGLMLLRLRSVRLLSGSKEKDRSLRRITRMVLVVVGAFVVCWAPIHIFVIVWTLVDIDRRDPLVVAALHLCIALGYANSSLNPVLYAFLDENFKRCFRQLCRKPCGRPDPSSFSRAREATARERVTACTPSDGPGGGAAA

Mu-type opioid receptor [6] = molecular target: Mu-type opioid receptor (Mus musculus, UniProt P42866); experiment: Displacement of [3H]DAMGO from mu opioid receptor in mouse whole brain membranes without cerebellum; format: cell membranes, Membrane
Mu-type opioid receptor (Mus musculus, UniProt P42866), sequence (P42866 whole entry): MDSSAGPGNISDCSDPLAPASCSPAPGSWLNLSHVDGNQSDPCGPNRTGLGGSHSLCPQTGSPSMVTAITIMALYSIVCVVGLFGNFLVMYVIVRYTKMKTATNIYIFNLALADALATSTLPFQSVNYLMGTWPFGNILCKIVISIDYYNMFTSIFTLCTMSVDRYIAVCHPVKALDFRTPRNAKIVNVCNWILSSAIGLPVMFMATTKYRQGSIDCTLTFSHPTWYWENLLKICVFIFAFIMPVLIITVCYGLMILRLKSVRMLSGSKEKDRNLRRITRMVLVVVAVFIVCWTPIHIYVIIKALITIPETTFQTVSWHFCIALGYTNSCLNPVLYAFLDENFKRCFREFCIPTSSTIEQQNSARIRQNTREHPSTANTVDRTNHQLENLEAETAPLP

[7] = molecular target: T1, Kappa-type opioid receptor; experiment: Displacement of [3H]U-69,593 from kappa opioid receptor in guinea pig cerebellum membranes; format: cell membranes, Membrane
[8] = molecular target: Delta-type opioid receptor (Mus musculus, UniProt P32300); experiment: Displacement of [3H]DPDPE from delta opioid receptor in mouse whole brain membranes without cerebellum; format: cell membranes, Membrane
Delta-type opioid receptor (Mus musculus, UniProt P32300), sequence (P32300 whole entry): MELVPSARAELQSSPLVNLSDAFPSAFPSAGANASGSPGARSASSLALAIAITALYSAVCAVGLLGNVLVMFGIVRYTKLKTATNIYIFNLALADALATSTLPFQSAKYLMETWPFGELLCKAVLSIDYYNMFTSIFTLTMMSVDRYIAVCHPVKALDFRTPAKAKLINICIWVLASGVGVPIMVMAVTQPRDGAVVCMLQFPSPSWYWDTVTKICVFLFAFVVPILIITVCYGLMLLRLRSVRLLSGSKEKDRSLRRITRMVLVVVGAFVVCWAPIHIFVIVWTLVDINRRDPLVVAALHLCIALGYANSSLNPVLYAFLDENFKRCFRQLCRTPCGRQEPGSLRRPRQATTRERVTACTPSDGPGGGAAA

[9] = molecular target: T2, Delta-type opioid receptor; experiment: Ratio of SNC80 EC50 to compound EC50 for human recombinant delta opioid receptor expressed in human HEK293 cells; format: cell-based
[10] = molecular target: T2, Delta-type opioid receptor; experiment: Ratio of (-)TAN-67 EC50 to compound EC50 for human recombinant delta opioid receptor expressed in human HEK293 cells; format: cell-based
How it was run: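 [³⁵S]GTPγS binding used purchased HEK-293 membranes carrying human recombinant delta receptor. Incubation buffer was 50 mM Tris, 1 mM EDTA, 12.5 mM MgCl₂, 100 mM NaCl and 0.5% BSA. It contained GDP, 0.1 nM [³⁵S]GTPγS and graded compound concentrations. (−)-TAN-67 served as the standard delta agonist.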

Delta-type opioid receptor (Rattus norvegicus, UniProt P33533), sequence (P33533 whole entry): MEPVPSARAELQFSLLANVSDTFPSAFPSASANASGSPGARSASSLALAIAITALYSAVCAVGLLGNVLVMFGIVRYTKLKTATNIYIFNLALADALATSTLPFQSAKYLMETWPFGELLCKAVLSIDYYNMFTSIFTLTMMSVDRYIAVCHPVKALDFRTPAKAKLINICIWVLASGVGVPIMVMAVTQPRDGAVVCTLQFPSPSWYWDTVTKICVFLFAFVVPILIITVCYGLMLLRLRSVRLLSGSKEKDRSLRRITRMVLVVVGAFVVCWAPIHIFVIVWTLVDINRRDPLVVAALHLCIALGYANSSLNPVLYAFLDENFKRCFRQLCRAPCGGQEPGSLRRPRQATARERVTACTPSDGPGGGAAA

SMILES	Ki [1]	Ratio Ki (Rattus norvegicus)	Ki [2]	Ki (Mu-type opioid receptor [3])	Ratio Ki [4]	EC50 [5]	Ki (Mu-type opioid receptor [6])	Ki [7]	Ki [8]	Ratio EC50 [9]	Ratio EC50 [10]
CC(C)CN1CC[C@]23Cc4nc5ccccc5cc4C[C@H]2[C@H]1Cc1cccc(O)c13	1.22 nM	265	516 nM	323 nM	423	2.34 nM					
Oc1ccc2c(c1)[C@]13CCN(CCc4ccccc4)[C@H](C2)[C@@H]1Cc1cc2ccccc2nc1C3							12.5 nM	17.9 nM	4.68 nM		
CN1CC[C@]23Cc4nc5ccccc5cc4C[C@H]2[C@H]1Cc1ccc(O)cc13		82.4			72.9		23.2 nM	14.3 nM	0.29 nM	10	10
Oc1ccc2c(c1)[C@]13CCN(CC4CCCC4)[C@H](C2)[C@@H]1Cc1cc2ccccc2nc1C3							20.1 nM	3.54 nM	0.35 nM		
CC(C)CN1CC[C@]23Cc4nc5ccccc5cc4C[C@H]2[C@H]1Cc1ccc(O)cc13		124			23.2					10	10
CN1CC[C@]23Cc4nc5ccccc5cc4C[C@H]2[C@H]1Cc1cccc(O)c13	1 nM	51.8	263 nM	51.8 nM	263	1.77 nM					
Oc1cccc2c1[C@]13CCN(CC4CC4)[C@H](C2)[C@@H]1Cc1cc2ccccc2nc1C3	0.27 nM	548	17.5 nM	148 nM	64.8	0.19 nM					
Oc1ccc2c3c1O[C@H]1c4nc5ccccc5cc4C[C@H]4[C@@H](C2)N(CC2CC2)CC[C@]314	0.43 nM	30.2	14.8 nM	13 nM	34.4						
Oc1ccc2c(c1)[C@]13CCN(CC4CC4)[C@H](C2)[C@@H]1Cc1cc2ccccc2nc1C3		4.1			1.9					10	10
Oc1ccc2c(c1)[C@]13CCN(CC4CCC4)[C@H](C2)[C@@H]1Cc1cc2ccccc2nc1C3							6.31 nM	1.07 nM	0.12 nM		
Oc1ccc2c(c1)[C@]13CCN(Cc4ccccc4)[C@H](C2)[C@@H]1Cc1cc2ccccc2nc1C3							76.9 nM	50 nM	12.4 nM		
CN1CC[C@]2(c3cccc(O)c3)Cc3nc4ccccc4cc3C[C@H]2C1		197			509						
